High-throughput results from PubChem.
A selection: hits, their analogues and other compounds. The true share with any hit is near 5.1%.
STAT3 inh = reduces IL-6 driven STAT3 reporter signal; 190,000 tested, 0.89% active; inhibition, % at 5.5 µM; U3A cells, IL-6 STAT3-luciferase reporter, luminescence; host cell line lacks STAT1;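 active means inhibition above the mean inhibition across all screened compounds plus 3 SD, cut at about 44% in these data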;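 further: 0% = DMSO only wells and 100% = 100 µM nifuroxazide control wells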
NF-kB neuron act = raises NF-kB expression in human neuronal cells; NF-kB reporter expression; active compounds read high; fold change at 12.5 µM; 190,000 tested, 1.6% active; in the data active means fold change above about 3.3
STAT3 act-1 = STAT3 signaling activation. U3A cells, IL-6 STAT3-luciferase reporter, luminescence; 100% = signal with IL-6 EC80 alone. activation (% of control), % at 5.6 µM. 190,000 tested, 0.91% active;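 active means activation above the screen-wide mean of compound activation plus 3 SD, cut at about 130% in these data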;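 further: 0% = background luminescence of wells with medium and substrate only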
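Detection: reporter luminescence signal / Assay system: STAT1-lacking human U3A cells, STAT3 luciferase reporter / Incubation: compound pre-incubation 1 h before IL-6, then 6 h stimulation at 37 °C / Control set: IL-6-only high control / Read-out: % activation relative to IL-6 control / Probe or stimulus: Interleukin-6, 33 ng/mL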
STAT1 blocker = reduces IFN-gamma driven STAT1 reporter signal; inhibition, % at 5.5 µM; 200,000 tested, 0.35% active; NIH 3T3 STAT1-luciferase reporter, luminescence;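 active means inhibition above a set limit, the mean inhibition across all tested compounds plus 3 SD, cut at about 34% in these data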;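 further: 0% = IFN-gamma with DMSO and 100% = IFN-gamma with 300 µM nifuroxazide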
APP 5'UTR act = activates APP 5'UTR luciferase reporter; 190,000 tested, 1% active; activation, % at 2 µM; AID 1276; SH-SY5Y APP 5'UTR luciferase reporter, luminescence; zero percent = DMSO vehicle wells;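 active means activation above a set limit, based on mean plus 3 SD of controls, cut at about 140% in these data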
STAT1 act-1 = STAT1 signaling activation; activation (% of control), % at 5.5 µM; NIH 3T3 STAT1-luciferase reporter, IFN-gamma, luminescence; 100% = IFN-gamma alone, no compound; 200,000 tested, 2.6% active;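 active means activation above the screen-wide mean activation plus 3 SD, cut at about 130% in these data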;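 further: raw ratio to IFN-gamma control signal so 100% means no change and 0% no light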
STAT3 act-2 = confirmation of STAT3 signaling activators; shares compounds with STAT3 act-1; U3A STAT3-luciferase reporter, IL-6 potentiation, luminescence; U3A cells lack STAT1; 100 means same as IL-6 alone; potentiation (% of control), % at 5.7 µM; 1,200 tested, 64% active;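 active means percent activation of the STAT3 luciferase reporter above a set limit taken from the earlier primary screen, cut at about 130% in these data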;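 further: 0% = background signal of medium plus substrate and 100% = median of IL-6 with DMSO wells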
NFkB act 2 = activates NF-kappaB, counter-screen to STAT3 activators. shares compounds with STAT3 act-1. 1,200 tested, 11% active. activation (% of control), % at 5.7 µM. AID 1309. human cells, NF-kappaB reporter activation; in the data active means activation above about 120%;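 further: reporter induced by TNF-alpha stimulation; 100% = median of stimulated DMSO wells and 0% = no signal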
STAT1 act-2 = STAT1 activation in STAT3 activator counter-screen; activation (% of control), % at 5.7 µM; shares compounds with STAT3 act-1; 1,200 tested, 13% active; NIH 3T3 STAT1-luciferase reporter, IFN-gamma, luminescence; AID 1318;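 active means activation above the solvent-only control well mean plus 3 SD, set per screening run, cut at about 120% in these data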;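 further: 100% = IFN-gamma with DMSO median signal so 100% means no change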
Active calls of the source: *; nt = no result shown.

SMILES	STAT3 inh	NF-kB neuron act	STAT3 act-1	STAT1 blocker	APP 5'UTR act	STAT1 act-1	STAT3 act-2	NFkB act 2	STAT1 act-2
Cc1c(CNCCC2=CCCCC2)c(C(=O)O)c(C)n1Cc1ccccc1	5.3	1	99.2	-4.2	-2.5	102.3	nt	nt	nt
O=C(C1CC(=O)N(C2CCCCC2)C1)N1CCc2ccccc21 (centres undefined)	-43.4	0.88	139.4*	-7.8	3.7	106.0	126.3	103.9	98.0
CCCCOCCCNS(=O)(=O)c1ccccc1	-2.8	1.25	106.3	-7.4	-4.3	106.7	nt	nt	nt
Cc1nnsc1SCC(=O)O	14.2	0.92	97.4	3.4	0.9	96.9	nt	nt	nt
Clc1ccc(/C=C\c2nccc3c2[nH]c2ccccc23)cc1	-58.7	1.45	148.4*	-3.9	-4.5	102.6	144.7*	107.9	100.3
Cn1/c(=N/N=C/c2ccc(Cl)c([N+](=O)[O-])c2)sc2ccccc21	-56.8	1.36	156.4*	4.1	8.9	96.2	148.4*	108.2	112.7
N/C(=N\OC(=O)c1cc(Br)ccc1Cl)c1cccnc1	-39.7	1.99	137.8*	-19.9	36.3	115.3	132.2	112.8	113.4
O=C(NNC1=C(C(=O)C(F)(F)F)CCC1)c1ccccc1O	-79.8	1.5	176.5*	3.5	-17.0	96.7	148.2*	100.7	101.7
Cc1csc(NC(=O)Cc2coc3cc(C)c(C(C)C)cc23)n1	-38.5	0.7	137.2*	4.7	2.9	95.6	125.3	98.5	96.1
COCCn1nnnc1C(c1cc2cc(C)ccc2[nH]c1=O)N1CCc2ccccc21 (centres undefined)	-59.2	1.02	149.6*	4.6	nt	96.3	105.6	107.8	97.0
O=C(O)C1CCC(CNCc2cccnc2)CC1 (centres undefined)	-5.7	nt	110.5	5.5	-1.7	94.9	nt	nt	nt
O=C(c1cc2ccccc2o1)N1CCN(c2ccccc2Cl)CC1	7.2	1.05	97.3	2.8	10.4	97.4	nt	nt	nt
c1ccc(-c2ccccc2OCCOCCN2CCc3ccccc3C2)cc1	-28.7	0.99	137.9*	21.1	12.4	79.2	127.3	106.8	89.0
Cc1cccc(N2CCN(CCNC(=O)c3cc4c(s3)CS(=O)(=O)C4)CC2)c1C	12.3	1.39	88.7	0.1	6.4	99.9	nt	nt	nt
CN(C)C(CN1C(=O)C2CC=CCC2C1=O)c1cn(C)c2ccccc12 (centres undefined)	-58.5	0.91	153.1*	11.4	-6.1	89.6	149.2*	103.6	89.7
CCOc1cc(NC(=S)NCCCN2CCOCC2)c(OCC)cc1NC(=O)C1CCCCC1	2.6	1.1	100.7	5.5	24.4	93.0	nt	nt	nt
COc1ccccc1-c1nnc(SCC(=O)NC2CCCCC2)o1	-70.0	0.97	163.0*	-0.4	16.6	100.4	146.4*	97.1	97.2
O=C1C2CC=C(Cl)CC2C(=O)N1CCc1c[nH]c2ccccc12 (centres undefined)	-43.2	1.31	141.3*	2.8	10.1	97.4	148.8*	103.4	87.5
Cc1sc2c(c1C)CN(C(C)(C)C)CN2C(=O)c1ccccc1	-45.1	1.71	141.6*	-14.9	28.3	113.7	128.3	115.0	119.5
CC1S/C(=C(\C#N)C(=O)NCc2ccco2)N(Cc2ccco2)C1=O (centres undefined)	-46.3	0.97	142.4*	9.9	-11.3	92.0	130.4	103.9	95.4
COC(=O)c1oc2ccc(Cl)cc2c1-n1cccc1	4.0	1.29	100.2	2.0	3.9	98.1	nt	nt	nt
Cc1ccc(C2=CC(c3cccs3)n3nnnc3N2)cc1 (centres undefined)	-38.9	1.87	146.5*	0.1	17.1	95.2	127.1	109.0	101.4
COC(=O)C1=C(NC(=O)c2ccc(Br)cc2)CCS1	-34.2	0.95	145.7*	-5.8	-7.5	104.6	133.2*	108.0	107.8
Cc1nn2c(-c3ccccc3)nnc2c2ccccc12	-79.2	1.27	170.1*	-8.4	47.2	107.8	142.6*	116.5	115.4
CCOCC(=O)Nc1ccc([N+](=O)[O-])cc1C	12.1	0.96	98.3	-11.6	-9.2	108.9	nt	nt	nt
SMILES	STAT3 inh	NF-kB neuron act	STAT3 act-1	STAT1 blocker	APP 5'UTR act	STAT1 act-1	STAT3 act-2	NFkB act 2	STAT1 act-2
Cc1cccc(NC(=O)Cc2noc3ccccc23)c1C	6.6	1.14	95.6	-4.7	26.6	103.8	nt	nt	nt
CC(C)OCC1CC(CC(=O)Nc2ccc([N+](=O)[O-])cc2)C(=O)O1 (centres undefined)	-0.7	1.05	104.5	1.5	0.4	97.2	nt	nt	nt
O=C(NC1CCCCC1)C(=S)NCCc1ccccc1	6.8	1.37	97.3	-18.6	24.1	115.2	nt	nt	nt
COc1ccc2ncn(-c3ccccc3)c2c1	-32.6	0.79	136.5*	-8.4	-4.0	107.6	105.8	88.8	105.5
COC(=O)c1sccc1NC(=O)c1cc(C)on1	-56.2	1.02	150.7*	-3.0	10.0	102.8	134.6*	103.5	103.4
O=c1cc(-c2ccccc2)nc2n1Cc1ccccc1-2	-66.0	0.74	154.6*	-14.7	-4.5	107.0	133.4*	114.1	118.5
O=C(c1cc2c(=O)n3ccccc3nc2s1)N1CCc2ccccc2C1	4.9	0.97	99.8	-5.4	8.3	101.9	nt	nt	nt
O=C1CSC(c2c(F)cccc2Cl)N1c1cccc(F)c1 (centres undefined)	1.7	0.97	101.5	0.4	-13.1	99.6	nt	nt	nt
Cc1ccc(-c2cc(-c3ccccc3[N+](=O)[O-])[nH]n2)c(O)c1	-37.5	4.01*	141.7*	2.5	131.6	97.7	135.7*	131.1*	94.5
O=C(COc1ccc(Cc2ccccc2)cc1)c1ccc(F)cc1	2.7	0.97	97.9	4.0	26.8	96.5	nt	nt	nt
Cc1cc(C)c(NC(=O)CCn2nnc3ccccc32)c(C)c1	-4.6	1.29	105.9	-2.8	1.2	101.0	nt	nt	nt
O=C(Nc1nnc(C2CC2)s1)c1ccco1	-2.4	1.72	109.0	-26.4	9.7	124.2	nt	nt	nt
O=c1cnnc(Nc2ccc(F)cc2)[nH]1	11.5	1.33	99.0	-4.7	3.8	102.6	nt	nt	nt
C=C(C)c1cccc(C(C)(C)NC(=O)N(C)C2CCN(C)CC2)c1	6.1	1.64	96.8	-0.1	18.6	98.4	nt	nt	nt
CC1=NC(=O)C(N=Nc2cccc(O)c2)N1c1ccccc1 (centres undefined)	-89.3	4.22*	185.0*	-14.4	108.9	113.3	186.7*	105.5	120.1
